ChEMBL document CHEMBL3045113, “Inhibition of plant-pathogenic bacteria by short synthetic cecropin A-melittin hybrid peptides” (Appl Environ Microbiol, 2006)
In brackets after ≈: the same amount, converted by molar mass. Activity calls are given as the source filed them. The calls are words filed in the database; no cut-off is given here. *1 amine or outer side, *2 acyl side, *3 side chain or, on linkers, in order; H or OH if unused. Where a SMILES comes first, the peptide text is derived from it. [ ]: non-standard residue; d: D form. The star is where a group is joined. X1 = O=C([C@H](Cc1c[nH]c2ccccc12)N(Cc1ccccc1)[*:1])[*:2]; Palmitoyl = CCCCCCCCCCCCCCCC(=O)*; Tos = Cc1ccc(S(=O)(=O)*)cc1; Bz = O=C(c1ccccc1)*

Key:
Xanthomonas vesicatoria [1] = assay: Antibacterial activity against Xanthomonas vesicatoria 2133-2 after 48 hr by broth dilution method; type: functional; conditions: 2133-2, 48 h
How it was run: (§1)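 Broth microdilution in tryptic soy broth with bacteria from a 10⁸ CFU/ml suspension. Final peptide levels were 750 down to 25 μM, or 250 to 3.12 μM for cecropin A. Plates were held at 25°C with OD600 read hourly for 48 h, in duplicate wells, and the run was repeated twice. MIC is the lowest concentration with no growth at 48 h.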

[2] = tested on: Pseudomonas syringae pv. syringae; assay: Antibacterial activity against Pseudomonas syringae pv. syringae EPS94 after 48 hr by broth dilution method; type: functional; conditions: EPS94, 48 h; how it was run: as §1
Erwinia amylovora [3] = assay: Antibacterial activity against Erwinia amylovora PMV6076 assessed as growth inhibition after 48 hr; type: functional; conditions: PMV6076, 48 h, read-out: ED50 (the source's name)
How it was run: (§2)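 Growth was read as OD600 every hour for 48 h at 25°C in tryptic soy broth across a peptide dilution series, in duplicate, repeated twice. Growth is the area under the curve, and inhibition is given as % of the water control. ED50 comes from a probit-dose model fitted by nonlinear least squares.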

[4] = tested on: Pseudomonas syringae pv. syringae; assay: Antibacterial activity against Pseudomonas syringae pv. syringae EPS94 assessed as growth inhibition after 48 hr; type: functional; conditions: EPS94, 48 h, read-out: ED50 (the source's name); how it was run: as §2
Erwinia amylovora [5] = assay: Antibacterial activity against Erwinia amylovora PMV6076 after 48 hr by broth dilution method; type: functional; conditions: PMV6076, 48 h; how it was run: as §1
[6] = Hemolytic activity against Homo sapiens (human) RBC assessed as hemoglobin release after 1 hr; type: ADME, cell-based, Erythrocyte; conditions: red blood cells, read-out: HD50
How it was run: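 Fresh EDTA-anticoagulated human blood was washed in Tris buffer (10 mM Tris, 150 mM NaCl, pH 7.2) and used as a 5% suspension. Equal volumes of cells and peptide at 800 to 12.5 μM were shaken for 1 h at 37°C, then centrifuged. Supernatant A540 was taken relative to buffer and a melittin full-lysis control. HD50 was derived by probit fit.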

Xanthomonas vesicatoria [7] = assay: Antibacterial activity against Xanthomonas vesicatoria 2133-2 assessed as growth inhibition after 48 hr; type: functional; conditions: 2133-2, 48 h, read-out: ED50 (the source's name); how it was run: as §2
Xanthomonas vesicatoria [8] = assay: Antibacterial activity against Xanthomonas vesicatoria 2133-2 at 25 to 750 uM after 48 hr by broth dilution method; type: functional, organism-based; how it was run: as §1
[9] = tested on: Pseudomonas syringae pv. syringae; assay: Antibacterial activity against Pseudomonas syringae pv. syringae EPS94 at 25 to 750 uM after 48 hr by broth dilution method; type: functional, organism-based; how it was run: as §1
Erwinia amylovora [10] = assay: Antibacterial activity against Erwinia amylovora PMV6076 at 25 to 750 uM after 48 hr by broth dilution method; type: functional, organism-based; how it was run: as §1
[11] = Stability of the compound in tris buffer at pH 7.6 at 50 ug/ml after 45 min by HPLC method in presence of proteinase K; conditions: pH 7.6, 0.75 h
Erwinia amylovora [12] = assay: Bactericidal activity against Erwinia amylovora PMV6076 assessed as decrease in survival at 5 uM after 48 hr; type: functional, organism-based
How it was run: (§3)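 LB broth cultures at 4 × 10⁶ CFU/ml were exposed to 5 μM peptide. Samples taken every 30 min over 3 h were diluted 10-fold and plated on LB agar. Colonies were counted after 48 h at 25°C, and survival is expressed as % of the starting count.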

[13] = tested on: Pseudomonas syringae pv. syringae; assay: Bactericidal activity against Pseudomonas syringae pv. syringae EPS94 assessed as decrease in survival at 5 uM after 48 hr; type: functional, organism-based; how it was run: as §3
Xanthomonas vesicatoria [14] = assay: Bactericidal activity against Xanthomonas vesicatoria 2133-2 assessed as decrease in survival at 5 uM after 48 hr; type: functional, organism-based; how it was run: as §3
Xanthomonas vesicatoria [15] = assay: Bactericidal activity against Xanthomonas vesicatoria 2133-2 assessed as decrease in survival at 5 uM after 90 min; type: functional, organism-based; how it was run: as §3

Compound | MIC (Xanthomonas vesicatoria [1]) [µM] | MIC [2] [µM] | EC50 (Erwinia amylovora [3]) [µM] | EC50 [4] [µM] | MIC (Erwinia amylovora [5]) [µM] | HC50 at 1 h [6] [µM] | EC50 (Xanthomonas vesicatoria [7]) [µM] | Activity (Xanthomonas vesicatoria [8]) | Activity [9] | Activity (Erwinia amylovora [10]) | Stability [11] | Activity (Erwinia amylovora [12]) | Activity [13] | Activity (Xanthomonas vesicatoria [14]) | Activity (Xanthomonas vesicatoria [15])
CC[C@H](C)[C@H](NC(=O)[C@H](CCCCN)NC(=O)[C@H](CCCCN)NC(=O)[C@H](Cc1ccccc1)NC(=O)[C@H](CC(C)C)NC(=O)[C@H](CCCCN)NC(=O)[C@@H](N)Cc1c[nH]c2ccccc12)C(=O)N[C@@H](CC(C)C)C(=O)N[C@@H](CCCCN)C(=O)N[C@@H](Cc1ccc(O)cc1)C(=O)N[C@@H](CC(C)C)C(N)=O | 2 (≈ 2.96 µg/mL) | 2 (≈ 2.96 µg/mL) | 3.2 | 2.7 | 2 (≈ 2.96 µg/mL) | 42 | 2.3 | – | – | – | – | – | – | – | –
CC[C@H](C)[C@H](NC(=O)[C@H](CCCCN)NC(=O)[C@H](CCCCN)NC(=O)[C@H](Cc1ccccc1)NC(=O)[C@H](CC(C)C)NC(=O)[C@H](CCCCN)NC(=O)[C@@H](N)CCCCN)C(=O)N[C@@H](CC(C)C)C(=O)N[C@@H](CCCCN)C(=O)N[C@@H](CCCCN)C(=O)N[C@@H](CC(C)C)C(N)=O | – | – | – | – | – | – | – | inactive | inactive | inactive | – | – | – | – | –
CC[C@H](C)[C@H](NC(=O)[C@H](CCCCN)NC(=O)[C@H](CCCCN)NC(=O)[C@H](Cc1ccccc1)NC(=O)[C@H](CC(C)C)NC(=O)[C@H](CCCCN)NC(=O)[C@H](Cc1c[nH]c2ccccc12)NC(=O)c1ccccc1)C(=O)N[C@@H](CC(C)C)C(=O)N[C@@H](CCCCN)C(=O)N[C@H](C(=O)N[C@@H](CC(C)C)C(N)=O)C(C)C (Bz-WKLFKKILKVL-NH2) | < 2 | 15 (≈ 22.8 µg/mL) | 15.1 | 9.5 | 15 (≈ 22.8 µg/mL) | 11 | – | – | – | – | Unstable | – | – | – | –
CC[C@H](C)[C@H](NC(=O)[C@H](CCCCN)NC(=O)[C@H](CCCCN)NC(=O)[C@H](Cc1ccccc1)NC(=O)[C@H](CC(C)C)NC(=O)[C@H](CCCCN)NC(=O)[C@H](Cc1c[nH]c2ccccc12)NCc1ccccc1)C(=O)N[C@@H](CC(C)C)C(=O)N[C@@H](CCCCN)C(=O)N[C@H](C(=O)N[C@@H](CC(C)C)C(N)=O)C(C)C (H-[X1]KLFKKILKVL-NH2) | 2 (≈ 3.01 µg/mL) | 5 (≈ 7.53 µg/mL) | 5 | 3.8 | 7 (≈ 10.5 µg/mL) | 30 | 2.5 | – | – | – | – | inactive | Active | Active | –
CCCCCCCCCCCCCCCC(=O)N[C@@H](Cc1c[nH]c2ccccc12)C(=O)N[C@@H](CCCCN)C(=O)N[C@@H](CC(C)C)C(=O)N[C@@H](Cc1ccccc1)C(=O)N[C@@H](CCCCN)C(=O)N[C@@H](CCCCN)C(=O)N[C@H](C(=O)N[C@@H](CC(C)C)C(=O)N[C@@H](CCCCN)C(=O)N[C@H](C(=O)N[C@@H](CC(C)C)C(N)=O)C(C)C)[C@@H](C)CC (Palmitoyl-WKLFKKILKVL-NH2) | 25 (≈ 41.3 µg/mL) | 50 (≈ 82.7 µg/mL) | 60 | 56.8 | 50 (≈ 82.7 µg/mL) | 6 | 14.7 | – | – | – | – | – | – | – | –
CC[C@H](C)[C@H](NC(=O)[C@H](CCCCN)NC(=O)[C@H](CCCCN)NC(=O)[C@H](Cc1ccccc1)NC(=O)[C@H](CC(C)C)NC(=O)[C@H](CCCCN)NC(=O)[C@H](Cc1c[nH]c2ccccc12)NS(=O)(=O)c1ccc(C)cc1)C(=O)N[C@@H](CC(C)C)C(=O)N[C@@H](CCCCN)C(=O)N[C@H](C(=O)N[C@@H](CC(C)C)C(N)=O)C(C)C (Tos-WKLFKKILKVL-NH2) | < 2 | 12 (≈ 18.8 µg/mL) | 11.2 | 6.9 | 12 (≈ 18.8 µg/mL) | 10 | – | – | – | – | – | – | – | – | –
CC[C@H](C)[C@H](NC(=O)[C@H](CCCCN)NC(=O)[C@H](CCCCN)NC(=O)[C@H](Cc1ccccc1)NC(=O)[C@H](CC(C)C)NC(=O)[C@H](CCCCN)NC(=O)[C@@H](N)CCCCN)C(=O)N[C@@H](CC(C)C)C(=O)N[C@@H](CCCCN)C(=O)N[C@@H](Cc1ccccc1)C(=O)N[C@@H](CC(C)C)C(N)=O [KKLFKKILKFL-NH2] | 2 (≈ 2.81 µg/mL) | 2 (≈ 2.81 µg/mL) | 2.5 | 2.1 | 2 (≈ 2.81 µg/mL) | 203 | 1.9 | – | – | – | Stable | Active | Active | – | Active
CC[C@H](C)[C@H](NC(=O)[C@H](CCCCN)NC(=O)[C@H](CCCCN)NC(=O)[C@H](Cc1ccccc1)NC(=O)[C@H](CC(C)C)NC(=O)[C@H](CCCCN)NC(=O)[C@@H](N)CCCCN)C(=O)N[C@@H](CC(C)C)C(=O)N[C@@H](CCCCN)C(=O)N[C@H](C(=O)N[C@@H](CC(C)C)C(N)=O)C(C)C [KKLFKKILKVL-NH2] | 12 (≈ 16.3 µg/mL) | 2 (≈ 2.71 µg/mL) | 4.3 | 1.6 | 5 (≈ 6.78 µg/mL) | 334 | 7.3 | – | – | – | Unstable | Active | Active | Active | –
Ac-WKLFKKILKVL-NH2 | 2 | 7 | 9 | 4.3 | 10 | 17 | 2 | – | – | – | Unstable | – | – | – | –
H-FKLFKKILKVL-NH2 | – | – | – | – | – | – | – | inactive | inactive | inactive | – | – | – | – | –
H-LKLFKKILKVL-NH2 | 10 | 5 | 4.3 | 3.2 | 5 | 190 | 4.1 | – | – | – | Unstable | Active | Active | Active | –
H-WKLFKKILKFL-NH2 | < 2 | 5 | 1.3 | 1.9 | 5 | 32 | – | – | – | – | – | – | – | – | –
H-WKLFKKILKKL-NH2 | – | – | – | – | – | – | – | inactive | inactive | inactive | – | – | – | – | –
H-WKLFKKILKVL-NH2 | 7 | 7 | 5.5 | 5.5 | 7 | 104 | 3.6 | – | – | – | Unstable | Active | Active | Active | –
H-WKLFKKILKWL-NH2 | < 2 | 5 | 3 | 2.5 | 5 | 26 | – | – | – | – | – | – | – | – | –
H-YKLFKKILKVL-NH2 | – | – | – | – | – | – | – | inactive | inactive | inactive | – | – | – | – | –
